Data reported in ChEMBL document CHEMBL1932993, “Synthesis and cytotoxicity of O,O'-dialkyl {[2-(substituted phenoxy)acetamido](substituted phenyl)methyl}phosphonates” (Eur J Med Chem, 2012).

Tests used:
[1] = Cytotoxicity against human CNE2 cells after 72 hrs ny MTT assay; type: functional, cell-based; conditions: CNE-2, 72 h
How it was run: (§1)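 Cells grown in RPMI 1640 with 10% fetal calf serum and seeded at 2 × 10^4/mL. They were held 12 h at 37 °C in 5% CO2, then exposed to compound for 3 days at 37 °C. MTT formazan was dissolved and absorbance read at 570 nm. IC50 is the concentration giving 50% growth inhibition versus untreated controls. At least 3 independent experiments.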

KB = experiment: Cytotoxicity against human KB cells after 72 hrs ny MTT assay; type: functional, cell-based; how it was run: as §1

Compound	IC50 [1] [µM]	IC50 (KB) [µM]
CCCOP(=O)(OCCC)C(NC(=O)COc1ccc(Cl)cc1)c1ccccc1 (centres undefined)	42.9	23
CCCCOP(=O)(OCCCC)C(NC(=O)COc1ccc(F)cc1Cl)c1ccccc1 (centres undefined)	13.1	12.3
CCCCOP(=O)(OCCCC)C(NC(=O)COc1ccc(C(C)(C)C)cc1)c1ccc(OC)cc1 (centres undefined)	31.1	13.3
COc1ccc(C(NC(=O)COc2ccc(Cl)cc2Cl)P(=O)(OC)OC)cc1 (centres undefined)	> 50	> 50
CCOP(=O)(OCC)C(NC(=O)COc1ccc(Cl)cc1)c1ccc(OC)cc1 (centres undefined)	> 50	> 50
CCCOP(=O)(OCCC)C(NC(=O)COc1cccc(C(F)(F)F)c1)c1ccc(OC)cc1 (centres undefined)	38.5	19.8
CCCCOP(=O)(OCCCC)C(NC(=O)COc1ccc(Cl)c(C)c1)c1ccccc1 (centres undefined)	43	18.1
CCCCOP(=O)(OCCCC)C(NC(=O)COc1ccc(OC)cc1)c1ccccc1 (centres undefined)	41.2	25.5
COP(=O)(OC)C(NC(=O)COc1ccc(Cl)cc1Cl)c1ccccc1 (centres undefined)	> 50	> 50
CCCOP(=O)(OCCC)C(NC(=O)COc1ccc(Cl)cc1Cl)c1ccccc1 (centres undefined)	26	16
CCCOP(=O)(OCCC)C(NC(=O)COc1ccc(Cl)cc1Cl)c1ccc(OC)cc1 (centres undefined)	27.2	17.4
CCCCOP(=O)(OCCCC)C(NC(=O)COc1cccc(C)c1C)c1ccccc1 (centres undefined)	25.1	18.2
CCCCOP(=O)(OCCCC)C(NC(=O)COc1ccc(Cl)cc1C)c1ccccc1 (centres undefined)	19.9	12.3
CCCCOP(=O)(OCCCC)C(NC(=O)COc1ccc(Cl)cc1Cl)c1ccccc1 (centres undefined)	13.8	17.8
CCCCOP(=O)(OCCCC)C(NC(=O)COc1ccccc1Cl)c1ccccc1 (centres undefined)	11.4	15.8
CCOP(=O)(OCC)C(NC(=O)COc1ccc([N+](=O)[O-])cc1)c1ccc(OC)cc1 (centres undefined)	> 50	> 50
CCCCOP(=O)(OCCCC)C(NC(=O)COc1ccccc1Cl)c1ccc(OC)cc1 (centres undefined)	13.4	14.5
CCCOP(=O)(OCCC)C(NC(=O)COc1cccc(C(F)(F)F)c1)c1ccccc1 (centres undefined)	41.8	21.6
CCCCOP(=O)(OCCCC)C(NC(=O)COc1cccc(C)c1C)c1ccc(OC)cc1 (centres undefined)	20.7	7.1
COP(=O)(OC)C(NC(=O)COc1ccc(Cl)c(C)c1)c1ccc(C)cc1 (centres undefined)	> 50	> 50
CCOP(=O)(OCC)C(NC(=O)COc1cccc(C(F)(F)F)c1)c1ccc(OC)cc1 (centres undefined)	> 50	> 50
COc1ccc(C(NC(=O)COc2cccc(C)c2C)P(=O)(OC)OC)cc1 (centres undefined)	> 50	> 50
CCCCOP(=O)(OCCCC)C(NC(=O)COc1cc(Cl)c(Cl)cc1Cl)c1ccccc1 (centres undefined)	> 50	15.9
CCOP(=O)(OCC)C(NC(=O)COc1ccc(Cl)cc1C)c1ccc(OC)cc1 (centres undefined)	> 50	> 50
COP(=O)(OC)C(NC(=O)COc1ccc(Cl)cc1Cl)c1ccc(C)cc1 (centres undefined)	> 50	> 50
CCOP(=O)(OCC)C(NC(=O)COc1ccc(Cl)cc1Cl)c1ccc(OC)cc1 (centres undefined)	> 50	> 50
O=c1[nH]cc(F)c(=O)[nH]1 [FLUOROURACIL]	13.5	9
